Data from ChEMBL document CHEMBL4033778, “Species-Selective Pyrimidineamine Inhibitors of Trypanosoma brucei S-Adenosylmethionine Decarboxylase” (J Med Chem, 2018).

Tests used:
Trypanosoma brucei = assay: Inhibition of recombinant Trypanosoma brucei N-terminal His6-tagged AdoMetDC/prozyme hetrodimer expressed in Escherichia coli BL21/DE3 cells at 180 uM at pH 7.2 by RapidFire-MS-based enzyme activity assay
Summary of the method: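 Steady-state decarboxylation of S-adenosyl-L-methionine by purified TbAdoMetDC/prozyme at pH 7.2; decarboxylated AdoMet product read by RapidFire–MS. Inhibitor added from DMSO to 2% final DMSO. Percent inhibition reported at the top tested concentration when mean inhibition stayed below 50%; triplicate.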

[1] = molecular target: T1, S-adenosylmethionine decarboxylase proenzyme (Homo sapiens, UniProt P17707); assay: Inhibition of recombinant human N-terminal His6-tagged AdoMetDC expressed in Escherichia coli BL21/DE3 cells at pH 7.2 by RapidFire-MS-based enzyme activity assay
T1 sequence (P17707 whole entry): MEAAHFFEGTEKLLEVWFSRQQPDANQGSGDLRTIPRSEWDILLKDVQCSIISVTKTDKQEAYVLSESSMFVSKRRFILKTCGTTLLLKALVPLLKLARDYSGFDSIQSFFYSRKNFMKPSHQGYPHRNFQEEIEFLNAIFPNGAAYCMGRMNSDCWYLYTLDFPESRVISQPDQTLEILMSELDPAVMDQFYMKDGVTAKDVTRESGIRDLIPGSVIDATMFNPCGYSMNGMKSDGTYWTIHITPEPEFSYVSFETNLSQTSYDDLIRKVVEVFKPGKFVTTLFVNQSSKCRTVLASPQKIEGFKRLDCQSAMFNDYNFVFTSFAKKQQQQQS

[2] = Inhibition of recombinant Trypanosoma brucei N-terminal His6-tagged AdoMetDC/prozyme hetrodimer expressed in Escherichia coli BL21/DE3 cells at pH 7.2 by RapidFire-MS-based enzyme activity assay
[3] = molecular target: T2, S-adenosylmethionine decarboxylase proenzyme (Homo sapiens) (UniProt P17707); assay: Inhibition of recombinant human N-terminal His6-tagged AdoMetDC expressed in Escherichia coli BL21/DE3 cells at 180 uM at pH 7.2 by RapidFire-MS-based enzyme activity assay
T2 sequence (whole entry): T1 sequence (P17707 whole entry)

IC50 [1] [µM] | inhibition [3] [%] | Compound | inhibition (Trypanosoma brucei) [%] | IC50 [2] [µM]
> 180 | – | CCCCOc1cc(Br)cc(Nc2cc(C)nc(N)n2)c1 | – | 4.5
> 63 | – | Cc1cc(Nc2cc(Cl)c(Cl)c(Cl)c2)nc(N)n1 | – | 11
> 180 | – | Cc1cc(Nc2ccccc2C)nc(N)n1 | – | > 180
> 21 | – | Cc1cc(Nc2cc(Cl)cc(-c3ccc(F)cc3)c2)nc(N)n1 | – | 1.1
> 63 | – | Cc1cc(Nc2cc(C(C)(C)C)cc(C(C)(C)C)c2)nc(N)n1 | – | > 63
– | 29 | Cc1cc(Nc2cc(Cl)cc(C#N)c2)nc(N)n1 | – | 3.9
– | 39 | Cc1cc(Nc2cc(Cl)cc(C(F)(F)F)c2)nc(N)n1 | – | 3.9
> 180 | – | Cc1cc(Nc2cc(Cl)c(N3CCOCC3)c(Cl)c2)nc(N)n1 | – | > 180
> 180 | – | Cc1cc(Nc2cc(Cl)cc(-c3ccc(O)cc3)c2)nc(N)n1 | – | 143
> 180 | – | Cc1cc(Nc2cc(Cl)cc(-c3ccc4ccccc4c3)c2)nc(N)n1 | – | 57
– | 33 | Cc1cc(Nc2cc(Cl)cc(Br)c2)nc(N)n1 | – | 2.2
> 180 | – | Cc1cc(Nc2ccc(C(C)C)cc2)nc(N)n1 | – | > 180
> 180 | – | Cc1cc(Nc2cc(Cl)c(N3CCCCC3)c(Cl)c2)nc(N)n1 | – | > 180
> 180 | – | Cc1cc(Nc2cc(Cl)cc(-c3ccc4nonc4c3)c2)nc(N)n1 | – | 27
> 180 | – | Cc1cc(Nc2cc(F)cc(Cl)c2)nc(N)n1 | – | 32
> 180 | – | Cc1cc(Sc2cc(Cl)cc(Cl)c2)nc(N)n1 | – | > 180
> 180 | – | CCc1cc(Nc2cc(C)nc(N)n2)cc(-c2ccc(F)cc2)c1 | – | 2.7
> 180 | – | CCc1cc(Br)cc(Nc2cc(C)nc(N)n2)c1 | – | 7.6
> 180 | – | Cc1cc(Nc2ccccc2Br)nc(N)n1 | – | > 180
> 180 | – | Cc1cc(Nc2cc(Cl)cc(-c3ccc(Cl)c(C(F)(F)F)c3)c2)nc(N)n1 | – | 53
> 63 | – | Cc1cc(Nc2cc(Cl)c(C)c(Cl)c2)nc(N)n1 | – | 20
> 180 | – | Cc1cc(Nc2cc(Cl)cc(-c3cc(C(F)(F)F)cc(C(F)(F)F)c3)c2)nc(N)n1 | – | 28
> 63 | – | Cc1cc(Nc2cc(Cl)c(OC(F)F)c(Cl)c2)nc(N)n1 | – | > 63
> 63 | – | Cc1cc(Nc2cc(Cl)cc(-c3ccc(Cl)cc3)c2)nc(N)n1 | – | 1.7
> 63 | – | Cc1ccc(-c2cc(Cl)cc(Nc3cc(C)nc(N)n3)c2)cc1 | – | 4.6

IC50 [1] [µM] | inhibition [3] [%] | Compound | inhibition (Trypanosoma brucei) [%] | IC50 [2] [µM]
> 180 | – | Cc1cc(Nc2ccc(Cl)cc2C)nc(N)n1 | – | > 180
> 180 | – | Nc1nc(Nc2cc(Cl)cc(Cl)c2)cc(C(F)(F)F)n1 | – | > 180
> 180 | – | Nc1cccc(Nc2cc(Cl)cc(Cl)c2)n1 | – | > 180
> 180 | – | Nc1ccnc(Nc2cc(Cl)cc(Cl)c2)c1 | – | > 180
> 180 | – | CCc1ccc(Nc2cc(C)nc(N)n2)cc1 | – | > 180
> 180 | – | Cc1cc(Nc2cc(F)cc(F)c2)nc(N)n1 | – | 180
> 21 | – | Nc1nc2c(c(Nc3cc(Cl)cc(Cl)c3)n1)CCC2 | – | 12
> 180 | – | Cc1cc(Nc2cccc(F)c2)nc(N)n1 | – | > 180
> 63 | – | CNc1nc(C)cc(Nc2cc(Cl)cc(Cl)c2)n1 | – | > 63
> 180 | – | Cc1cc(Nc2cc(Cl)cc(Cl)c2)nc(N(C)C)n1 | – | > 180
> 180 | – | Cc1cc(Nc2cc(Cl)cc(-c3cc4ccccc4s3)c2)nc(N)n1 | – | 41
> 180 | – | Nc1nc(Nc2cc(Cl)cc(Cl)c2)cc(N2CCOCC2)n1 | – | > 180
> 21 | – | Cc1cc(Nc2cc(Cl)cc(-c3ccc(C(F)(F)F)cc3)c2)nc(N)n1 | – | 4.7
– | 25 | Cc1nc(N)nc(Nc2cc(Cl)cc(Cl)c2)c1C | – | 4.8
> 180 | – | Cc1cc(Nc2cc(Cl)cc(-c3ccc(Cl)c(Cl)c3)c2)nc(N)n1 | – | 102
– | 36 | CCc1cc(Nc2cc(Cl)cc(Cl)c2)nc(N)n1 | – | 3
> 180 | – | Cc1cc(C)cc(Nc2cc(C)nc(N)n2)c1 | – | 141
– | 21 | COc1cc(Nc2cc(C)nc(N)n2)cc(OC)c1 | – | 17
> 180 | – | Cc1cc(Nc2cc(C(=O)O)cc(C(=O)O)c2)nc(N)n1 | – | > 180
> 180 | – | Cc1cc(Nc2cc(C(=O)Nc3cc(Cl)cc(Cl)c3)cc(C(=O)Nc3cc(Cl)cc(Cl)c3)c2)nc(N)n1 | – | > 180
> 180 | – | Cc1cc(Nc2cc(Cl)cc(S(F)(F)(F)(F)F)c2)nc(N)n1 | – | 16
> 180 | – | Cc1cc(Nc2ccccc2)nc(N)n1 | – | > 180
> 180 | – | Cc1cc(Nc2cc(Cl)cc(-c3cncnc3)c2)nc(N)n1 | – | > 180
– | 36 | CCOc1cc(Br)cc(Nc2cc(C)nc(N)n2)c1 | – | 6
> 63 | – | Cc1cc(Nc2cc(Cl)c(F)c(Cl)c2F)nc(N)n1 | – | 2.2

IC50 [1] [µM] | inhibition [3] [%] | Compound | inhibition (Trypanosoma brucei) [%] | IC50 [2] [µM]
> 180 | – | Cc1cc(Nc2cc(Br)cc(OCC(C)C)c2)nc(N)n1 | – | 11
> 21 | – | Cc1cc(Nc2cc(Cl)cc(-c3ccc4c(c3)OCO4)c2)nc(N)n1 | – | 6.2
> 180 | – | Cc1cc(Nc2cc(-c3ccccc3)cc(-c3ccccc3)c2)nc(N)n1 | – | > 180
> 180 | – | Cc1cc(Nc2cc(Cl)cc(-c3ccc(-c4ccccc4)cc3)c2)nc(N)n1 | – | 167
> 180 | – | Cc1cc(Nc2cc(Cl)cc(-c3cnn(C)c3)c2)nc(N)n1 | – | 164
> 180 | – | Cc1cc(Nc2cc(Br)cc(S(F)(F)(F)(F)F)c2)nc(N)n1 | – | 8.7
> 180 | – | Cc1cc(Nc2cc(C(F)(F)F)cc(C(F)(F)F)c2)nc(N)n1 | – | 11
– | 43 | Cc1cc(Nc2cc(Br)c(F)c(Br)c2)nc(N)n1 | – | 1.6
> 180 | – | Cc1cc(Nc2ccc(C(F)(F)F)cc2)nc(N)n1 | – | > 180
– | 39 | Cc1cc(Nc2cc(S(C)(=O)=O)cc(S(C)(=O)=O)c2)nc(N)n1 | – | 1.5
– | 30 | Cc1cc(Nc2cc(Cl)cc(-c3ccsc3)c2)nc(N)n1 | – | 26
> 180 | – | Cc1cc(Nc2cc(Cl)c(N(C)C)c(Cl)c2)nc(N)n1 | – | > 180
> 180 | – | Cc1cc(Nc2ccc(-c3cc(Cl)cc(Cl)c3)cc2)nc(N)n1 | – | > 180
> 180 | – | Cc1cc(N(C)c2cc(Cl)cc(Cl)c2)nc(N)n1 | – | 81
> 180 | – | Cc1cc(Nc2cc(Cl)cc(-c3ccccc3Cl)c2)nc(N)n1 | – | 26
– | 29 | Cc1cc(NCCc2cc(Cl)cc(Cl)c2)nc(N)n1 | – | 28
– | 23 | CSc1cccc(Nc2cc(C)nc(N)n2)c1 | – | 149
> 7 | – | Cc1cc(Nc2cc(Cl)cc(-c3ccc(C#N)cc3)c2)nc(N)n1 | – | 7.6
> 180 | – | CSc1ccccc1Nc1cc(C)nc(N)n1 | – | > 180
> 180 | – | Nc1cc(Nc2cc(Cl)cc(Cl)c2)ccn1 | – | 22
> 180 | – | Cc1cc(Nc2cc(Cl)cc(-c3cccc(Cl)c3)c2)nc(N)n1 | – | 81
> 180 | – | Cc1cc(NCc2cc(Cl)cc(Cl)c2)nc(N)n1 | – | 139
> 180 | – | CC(C)c1cc(Nc2cc(Cl)cc(Cl)c2)nc(N)n1 | – | 12
> 180 | – | Cc1cc(Nc2cc(Cl)cc(Cl)c2)cc(N)n1 | – | 15
> 180 | – | COc1ccc(-c2cc(Cl)cc(Nc3cc(C)nc(N)n3)c2)cc1 | – | 2.3

Compound | IC50 [1] [µM] | inhibition [3] [%] | inhibition (Trypanosoma brucei) [%] | IC50 [2] [µM]
Nc1cnccc1Nc1cc(Cl)cc(Cl)c1 | > 180 | – | 21 | –
Cc1cc(Nc2cc(Cl)c(O)c(Cl)c2)nc(N)n1 | > 180 | – | 33 | –
Cc1cc(Nc2cc(Cl)c(Oc3ccccc3)c(Cl)c2)nc(N)n1 | > 180 | – | 38 | –
Cc1cc(N)cc(Nc2cc(Cl)cc(Cl)c2)n1 | > 180 | – | 24 | –
Cc1cc(Nc2cccc(Cl)c2)nc(N)n1 | > 180 | – | 35 | –
Cc1cc(Nc2cccc(Br)c2)nc(N)n1 | > 180 | – | 41 | –
COC(=O)c1cc(Nc2cc(C)nc(N)n2)cc(C(=O)OC)c1 | > 180 | – | 40 | –
Cc1cc(Nc2cc(Cl)cc(-c3ccc(N(C)C)cc3)c2)nc(N)n1 | > 180 | – | 34 | –
Cc1nc(N)cc(Nc2cc(Cl)cc(Br)c2)n1 | > 180 | – | 24 | –
Cc1cc(Nc2cc(Cl)cc(-c3cc4ccccc4c4ccccc34)c2)nc(N)n1 | > 180 | – | – | > 180
Cc1cc(Nc2cccc(S(F)(F)(F)(F)F)c2)nc(N)n1 | > 180 | – | 23 | –
